# Screening data (PubChem BioAssay)
# An excerpt weighted towards active compounds, which were near 4.2% of everything screened.
# Ins promoter up – MIN6 insulin promoter up-regulation | AID 1625 | 0.3% of 190,000 active | MIN6 insulin promoter-GFP reporter, high-content imaging; active compounds read high | z-score at 5 µM;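 active means z-score above 3 at 5 µM with at least 500 cells counted in the well; inconclusive means wells under 500 cells, flagged as cytotoxic or low count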
# Cl transport mod – KCC2 (human) Cl- transport modulation; Q9H2X9; KCC2 cells, thallium flux FluoZin-2 fluorescence; B-score of Tl+ flux slope (higher = more flux/activation; lower = inhibition) at 10 µM; 2.2% of 190,000 active;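 active means thallium flux slope and its plate-corrected score both differing from the plate sample mean at a set confidence after two filtering rounds, in either direction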;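 further: slope of fluorescence scaled to starting intensity during 10 to 20 s after thallium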
# Target sequence (Q9H2X9 whole entry, looked up): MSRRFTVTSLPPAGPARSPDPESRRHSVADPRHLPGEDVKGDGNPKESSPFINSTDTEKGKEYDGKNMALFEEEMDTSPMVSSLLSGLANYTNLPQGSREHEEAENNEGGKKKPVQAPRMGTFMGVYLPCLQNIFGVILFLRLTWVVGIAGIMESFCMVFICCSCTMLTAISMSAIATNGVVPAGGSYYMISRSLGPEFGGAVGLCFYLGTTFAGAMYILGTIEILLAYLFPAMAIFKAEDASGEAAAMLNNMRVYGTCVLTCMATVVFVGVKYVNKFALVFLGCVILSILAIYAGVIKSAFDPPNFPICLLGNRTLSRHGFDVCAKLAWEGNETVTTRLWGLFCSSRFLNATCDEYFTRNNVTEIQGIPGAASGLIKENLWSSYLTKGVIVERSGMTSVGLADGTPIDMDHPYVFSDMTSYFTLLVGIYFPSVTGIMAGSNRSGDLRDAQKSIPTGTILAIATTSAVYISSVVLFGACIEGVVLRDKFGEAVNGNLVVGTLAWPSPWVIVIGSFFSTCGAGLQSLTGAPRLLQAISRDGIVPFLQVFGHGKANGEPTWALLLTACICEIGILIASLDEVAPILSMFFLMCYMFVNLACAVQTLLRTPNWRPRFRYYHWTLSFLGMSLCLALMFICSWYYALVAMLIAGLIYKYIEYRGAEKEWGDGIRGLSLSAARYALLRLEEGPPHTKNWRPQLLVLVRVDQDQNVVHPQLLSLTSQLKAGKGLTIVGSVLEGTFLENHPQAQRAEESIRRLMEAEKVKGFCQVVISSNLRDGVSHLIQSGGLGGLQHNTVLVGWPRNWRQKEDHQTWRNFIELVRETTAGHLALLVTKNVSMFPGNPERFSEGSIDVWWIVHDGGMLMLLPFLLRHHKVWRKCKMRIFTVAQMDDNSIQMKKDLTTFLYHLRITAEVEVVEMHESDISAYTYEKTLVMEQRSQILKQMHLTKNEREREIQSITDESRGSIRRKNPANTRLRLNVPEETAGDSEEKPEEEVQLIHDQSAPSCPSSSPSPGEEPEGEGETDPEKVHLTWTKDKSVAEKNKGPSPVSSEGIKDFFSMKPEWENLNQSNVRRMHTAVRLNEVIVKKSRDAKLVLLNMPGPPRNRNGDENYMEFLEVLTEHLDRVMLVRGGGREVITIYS
# WT yeast gro inh – growth inhibition of WT yeast, mitochondrial fusion screen; mitochondrial fusion phenotypic screen, WT strain; inhibition, % at 10 µM; 2.1% of 190,000 active; in the data active means inhibition above about 58%; tested in S. cerevisiae
# Rad51 HR inh – Rad51 (human) homologous recombination inhibition; hRad51 DNA strand exchange, fluorescence dequenching; inhibition, % at 10 µM; 0.085% of 200,000 active; AID 1385;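 active means inhibition above 40% at the single screening dose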;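 further: 0% = DMSO control wells and 100% = blanks with heterologous ssDNA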
#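 Material: hRad51 filaments on single-stranded DNA; Reagent: Donor/quencher-labelled 47-bp dsDNA substrate; Compound: 10 µM final, single point; Schedule: 37 °C 15-min filament assembly, 30-min compound preincubation, 15-min exchange; Technique: FRET fluorescence, excitation 485 nm, emission 520 nm; Benchmarks: control wells and blank wells on each plate.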
# Autophagy mod – modulators of autophagy | MEF GFP-LC3 puncta imaging; test concentration mostly 10 µM | calls only at 10 µM (by protocol) | 0.98% of 190,000 active | AID 463193;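 active means percentage of spot-positive cells more than 3 SD above its plate mean, without a fluorescence outlier flag or 80% toxicity; inconclusive means no clear call, values can overlap the other calls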;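 further: spot-positive cell cutoff set from DMSO-treated cells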
# SKKanGAS inh – SKKanGAS growth inhibition; AID 1662; 1.3% of 300,000 active; S. pyogenes SKKanGAS, kanamycin growth, BacTiter-Glo, 6 h; inhibition, % at 7.5 µM;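 active means mean replicate score, as percent of positive control median, at least 50; inconclusive means mean below 50 but one replicate at or above 50; inactive means mean and every replicate below 50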;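 further: strain carries kanamycin resistance gene driven by streptokinase promoter and grows in 40 µg/ml kanamycin; loss of luminescence reflects streptokinase promoter inhibition or plain growth inhibition; 0% = median of DMSO wells and 100% = positive control at its reference dose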
# KCC2 sec1 – confirmation of human KCC2 transport modulators; shares compounds with Cl transport mod; HEK293-KCC2, thallium flux, FluoZin2 fluorescence; active compounds read high; normalised thallium flux (F/F0 slope) at 10 µM; 15% of 3,700 active;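 active means thallium flux slope above the same plate's solvent-only control mean plus 3 SD; inconclusive means the two replicate wells disagree; inactive means no significant difference from solvent-only control wells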
# KCC2 bumet counter – thallium flux despite bumetanide block in KCC2 cells, secondary assay 3; shares compounds with Cl transport mod; AID 1714; HEK293-KCC2 + bumetanide/ouabain, thallium flux FluoZin2; active compounds read high; normalized thallium flux at 10 µM; 49% of 3,700 active;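 active means thallium entry rate above the same plate's blocked-transporter control wells by more than 3 SD; inconclusive means the two repeat wells disagree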;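 further: raw slope of fluorescence over initial fluorescence between 10 and 20 s after thallium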
# KCC2 sec2 – KCC2 (human) modulation, second secondary assay. normalized thallium flux at 10 µM. 23% of 3,700 active. HEK293-KCC2, thallium flux FluoZin2 fluorescence; actives lie on both sides; F/F0 rise rate, 10–20 s post-thallium. shares compounds with Cl transport mod;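 active means thallium flux slope more than 3 SD above or below the plate's solvent-only control mean, mostly below; inconclusive means the two repeat wells disagreed; inactive means no significant shift from solvent-only controls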;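 further: raw slope with 0.1% DMSO as baseline and bumetanide as block control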
# HEK293 Tl flux – counter-screen for KCC2 modulators: effect in parental HEK293 cells; shares compounds with Cl transport mod; thallium flux FluoZin2, ouabain; baseline-ratio fluorescence slope, 10–20 s after thallium; thallium flux rate (normalised fluorescence) at 10 µM; 46% of 3,700 active; AID 1716;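 active means thallium flux rate significantly above the same plate's solvent-only control wells, beyond their mean plus 3 SD; inconclusive means the two replicate wells gave conflicting results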
# KCC2 ouabain – KCC2 (human) modulation, ouabain retest. raw Tl+ flux slope (below DMSO = inhibition, above = activation) at 10 µM. AID 1717. 48% of 3,700 active. HEK293-KCC2, thallium flux FluoZin2 fluorescence; bidirectional: low = inhibitor, high = activator. shares compounds with Cl transport mod;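 active means thallium flux slope beyond 3 SD from same-plate DMSO control mean in most replicates, usually higher, sometimes lower; inconclusive means repeat tests gave conflicting results; inactive means no significant difference from controls in most replicates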;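 further: slope of initial-normalized fluorescence between seconds 10 and 20 after thallium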
# HEK counter2 – parental HEK flux effect, counter-screen 2; 33% of 3,700 active; shares compounds with Cl transport mod; HEK293 parental, thallium flux FluoZin-2 fluorescence slope; thallium flux slope at 10 µM;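 active means thallium flux slope above the same plate's solvent-control mean plus 3 SD in both duplicate wells; inconclusive means duplicate wells that disagreed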;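 further: run without ouabain in cells lacking the KCC2 cotransporter; slope of fluorescence scaled to its starting value between 10 and 20 s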
# The depositor's hits bear a star; i = inactive; ? = inconclusive; · = no result given.
SMILES,Ins promoter up,Cl transport mod,WT yeast gro inh,Rad51 HR inh,Autophagy mod,SKKanGAS inh,KCC2 sec1,KCC2 bumet counter,KCC2 sec2,HEK293 Tl flux,KCC2 ouabain,HEK counter2
CCOC(=O)NC(=O)c1cn(Nc2ccccc2)c(=O)[nH]c1=O,0.53,·,·,-2,·,2,·,·,·,·,·,·
COc1cc(C)nc(NC(=S)N(C)C(=O)c2ccccc2)n1,-0.83,6.2*,·,0,·,-12,0.0093,0.019*,0.035,0.01*,0.026,0.012*
C/C(=N\Nc1ccccn1)c1ccc(S(=O)(=O)NCc2ccco2)cc1,-0.98,-0.1,16,9,i,-2,·,·,·,·,·,·
Cc1ccc(-n2c(COc3cccc(C)c3)n[nH]c2=S)cc1,-0.31,5.6*,57,0,i,7,0.0076,0.064*,0.034,0.016*,0.036*,0.021*
S=c1[nH]nc(-c2ccc3ccccc3n2)n1-c1ccccc1Cl,1.1,6*,-4,-4,i,-1,0.011,0.026*,0.033,0.013*,0.025,0.01
O=C(C1CC1)N1CCc2cc(S(=O)(=O)NC3CCN(Cc4ccccc4)CC3)ccc21,-0.15,·,7,·,i,2,0.0093,?,?,0.0078,0.016*,0.011
CC(C)(C)c1ccc(C(=O)N2CCC(C(=O)NC3CCCCCC3)CC2)cc1,·,·,·,·,·,-11,·,·,·,·,·,·
CCOc1ncccc1C(=O)OCC(=O)c1ccc(F)cc1,0.07,-0.024,21,4,i,-1,·,·,·,·,·,·
O=c1cc(CN2CCc3ccccc32)c2ccc(O)cc2o1,0.94,·,-2,18,i,-5,0.0089,0.0062,0.038,0.0035,0.018*,0.01
Cc1ccc(C)c(S(=O)(=O)NC(CC(C)C)C(=O)O)c1 (centres undefined),0.21,5.6*,15,·,i,-6,0.019,?,0.031,0.0073,0.014,0.01
Cc1cccc(N2CCN(C(=O)c3cc(S(=O)(=O)N4CCOCC4)cn3C)CC2C)c1 (centres undefined),·,·,·,·,·,-4,·,·,·,·,·,·
O=C(COc1ccccc1)N1CCN=C1SCc1ccc(F)cc1,-0.32,-0.19,·,4,·,2,·,·,·,·,·,·
CN(Cc1ccccc1)C(=O)CC(=O)N(C)Cc1ccccc1,·,·,·,·,·,-6,·,·,·,·,·,·
COc1ccc(OC)c(Cc2nnc(CCC(=O)NCc3ccsc3)o2)c1,0.12,-0.1,-15,2,i,-2,·,·,·,·,·,·
O=C(c1ccncc1)N1CCN(S(=O)(=O)c2ccc(F)cc2)CC1,·,·,·,·,·,-1,·,·,·,·,·,·
COc1cccc2cc(-c3nnc(SCC(=O)Nc4nc(C)cs4)n3C)oc12,0.28,-3*,2,1,i,9,0.0085,0.0057,0.03,0.0067,0.023,0.01
c1ccc2c(c1)[nH]c1c(N3CCC4(CC3)OCCO4)ncnc12,-4.7,·,17,-1,i,7,0.0061,0.0049,0.032,0.0078,0.018,0.012
O=C(CN1CCCCC1)NNc1nc(-c2ccccc2)c2cc(Br)ccc2n1,-0.73,0.71,·,6,·,6,·,·,·,·,·,·
CCc1ccccc1NC(=O)C1CCN(S(=O)(=O)c2ccc3c(c2)N(C(C)=O)CCO3)CC1,·,·,·,·,·,1,·,·,·,·,·,·
O=C(Nc1ccc(N2CCCC(O)C2)cc1)c1snc2c(=O)[nH]cnc12 (centres undefined),1.2,-0.7,-19,2,i,30,·,·,·,·,·,·
CCOc1ccc(N(CC(=O)Nc2c(C)n(C)n(-c3ccccc3)c2=O)S(=O)(=O)c2ccccc2)cc1,-0.07,-2.8*,1,6,i,2,0.0093,0.0068,0.031,0.0082,0.018,0.011
COc1ccc(C(=O)N2CCC(n3nccc3NC(=O)C3CC3)CC2)cc1F,·,·,·,·,·,-5,·,·,·,·,·,·
O=C(NC(=S)Nc1cc(C(F)(F)F)ccc1Cl)c1ccccc1,-0.49,1.8,8,5,i,1,·,·,·,·,·,·
CC(=O)Nc1nc(-c2ccccc2)c(-c2ccccc2)o1,·,-1.7,9,0,i,7,·,·,·,·,·,·
O=C(Nc1ccc2c(c1)OCO2)C1CCN(C(=O)c2ccc([N+](=O)[O-])cc2)CC1,0.39,-0.33,-5,0,i,0,·,·,·,·,·,·
SMILES,Ins promoter up,Cl transport mod,WT yeast gro inh,Rad51 HR inh,Autophagy mod,SKKanGAS inh,KCC2 sec1,KCC2 bumet counter,KCC2 sec2,HEK293 Tl flux,KCC2 ouabain,HEK counter2
COc1ccc(N(C)S(=O)(=O)c2cccc(C(=O)Nc3nc4ccccc4[nH]3)c2)cc1,-3.1,0.09,21,1,i,24,·,·,·,·,·,·
O=C(N1CCCC1)C(F)(F)Oc1ccc(F)cc1,·,0.24,1,6,i,-1,·,·,·,·,·,·
CC(C)C(C(=O)OCC(=O)c1ccccc1)N1C(=O)C2C3C=CC(C3)C2C1=O (centres undefined),-0.02,0.6,4,13,i,-11,·,·,·,·,·,·
Cc1nn(-c2ccccc2)c(NC(=O)c2cccs2)c(-c2ccccc2Cl)c1=O,0.08,0.02,·,-16,·,-11,·,·,·,·,·,·
COCCN(CCOC)c1ncc(Cl)c(C(=O)c2c(C)cc3ccccn23)n1,-1.3,-1.2,-10,-9,i,-4,·,·,·,·,·,·
CCN=c1scc(-c2ccco2)n1/N=C/c1ccc(O)cc1,·,·,3,-7,i,23,·,·,·,·,·,·
O=C(CCn1c(=O)oc2ccccc21)N1CCOCC1,0.51,·,-3,-3,i,-6,·,·,·,·,·,·
Cc1ccc(/C=N/NC(=O)c2cccc([N+](=O)[O-])c2)o1,0.43,5.5*,5,-3,i,0,0.01,0.011*,0.033,0.012*,0.023,0.011
Cc1nc(SCc2ccccc2)c([N+](=O)[O-])[nH]1,-0.02,-5.2*,13,-1,i,1,0.009,0.0061,0.027*,0.0039,0.014*,0.011
Cc1cccc(C(=O)N/N=C/c2cc(Br)c(Br)o2)c1,-0.29,0.061,38,-1,i,-14,0.009,0.017*,0.033,0.0091*,?,0.0094
Cc1ccc(C(=O)NC(=S)Nc2c(C)ccc3nsnc23)cc1,0.38,8.7*,24,18,i,8,0.011,0.057*,0.037,0.023*,0.045*,0.013*
CC(C)CC(OC(=O)c1nsc(Cl)c1Cl)C(=O)NCc1cccs1 (centres undefined),·,-3.7*,-2,-8,i,-2,0.0061,0.0042,0.028,0.007,0.018,0.0097
